Screening results deposited in PubChem BioAssay by several laboratories.
5HT1a antag: blocks the human serotonin 5-HT1a receptor; CHO 5-HT1a Ga15 NFAT-bla reporter, antagonist mode; 0.68% of 62,000 active; P08908; AID 612; inhibition, % at 10 µM;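 active = inhibition above the mean of all tested compounds plus 3 SD, cut at about 43% in these data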;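 also: receptor stimulated by 5-CT agonist at 100 nM near EC80; beta-lactamase reporter measured by ratiometric fluorescence of a cleavable substrate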
5HT1E antag: antagonists of human 5-HT1E serotonin receptor | P28566 | CHO 5-HT1E Ga15 NFAT-bla reporter, FRET, antagonist | inhibition, % at 6 µM | 0.99% of 65,000 active;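 active = inhibition above a set limit, the mean inhibition across every tested compound plus 3 SD, cut at about 29% in these data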;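 also: signal is the 460 over 535 nm emission ratio of beta-lactamase substrate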
Target sequence (P28566 whole entry, looked up): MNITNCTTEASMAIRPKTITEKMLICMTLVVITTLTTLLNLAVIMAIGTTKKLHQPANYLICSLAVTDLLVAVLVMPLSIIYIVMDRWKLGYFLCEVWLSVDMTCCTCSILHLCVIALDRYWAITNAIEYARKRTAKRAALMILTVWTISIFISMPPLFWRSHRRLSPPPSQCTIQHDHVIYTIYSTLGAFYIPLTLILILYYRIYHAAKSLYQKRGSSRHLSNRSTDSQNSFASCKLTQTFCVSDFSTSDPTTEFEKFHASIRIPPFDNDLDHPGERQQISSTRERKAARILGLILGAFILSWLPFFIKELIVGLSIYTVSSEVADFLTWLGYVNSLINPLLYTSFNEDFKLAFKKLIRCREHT
5HT1a ag: agonists of human 5-HT1a serotonin receptor | CHO 5-HT1a Ga15 NFAT-bla reporter, FRET ratio; 0% basal, 100% maximal reference agonist | 0.56% of 65,000 active | activation, % at 10 µM | AID 567;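 active = activation above the screen-wide mean activation plus 3 SD, cut at about 19% in these data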
Ec RNAP inh: blocks E. coli RNA polymerase transcription | fluorescence transcription assay | P0A8V2 | AID 559 | inhibition, %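 (tested at 10 µM)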 | 0.2% of 62,000 active; in the data active = inhibition above about 20%
5HT1E ag: 5-HT1E (human) receptor agonism; CHO 5-HT1E Ga15 NFAT-bla reporter, FRET; 0% DMSO wells, 100% control agonist wells; activation, % at 6 µM; P28566; 0.69% of 65,000 active;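 active = activation above a set limit, the screen-wide mean activation plus 3 SD, cut at about 8.5% in these data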
S1P3 ag: S1P3 (human) receptor agonism. activation, % at 4.5 µM. Q99500. 0.1% of 60,000 active. AID 373. S1P3 NFAT-BLA reporter cells, FRET ratio; relative to 1 µM S1P, basal subtracted;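 active = activation above the screen-wide mean plus 3 SD, cut at about 4.5% in these data, passing the limit was not always enough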
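material = human S1P3 NFAT-BLA reporter CHO cells | schedule = 4 h compound at 37 °C, 2 h substrate at RT | measured by = fluorescent BLA substrate, ex 405 nm, em 460/535 nm ratio | controls = 1 µM S1P reference | replication = primary once, confirmation triplicate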
Of the large screens only hits and unclear results are named; the others gave an inactive call. An excerpt weighted towards active compounds, which were near 2.6% of everything screened.

Cc1cc(=O)c2n(Cc3ccccc3Cl)nc[n+]2[nH]1	Ec RNAP inh 56.6 (no result: S1P3 ag)
CC(C)Oc1ccccc1C1CC(=O)Nc2cc3c(cc21)OCO3 (centres undefined)	5HT1a antag 53.9, 5HT1E antag 61.4
CCN(CC)c1ccc(-c2nn3c(-c4ccccc4OC)nnc3s2)cc1	5HT1a antag 70, 5HT1E antag 67
COc1ccc(OC)c(C(=O)c2ccc(C(=O)N3CCCCC3)cc2)c1	5HT1a ag 25
Cc1nc(NC2=NCN(CCCN3CCOCC3)CN2)nc2c(C)cccc12	5HT1E ag 15
COc1cc2c(cc1NC(=O)CN1C(=O)NC3(CCc4ccccc43)C1=O)oc1ccccc12 (centres undefined)	5HT1a antag 45.0
Cn1c(/C=N/n2cnnc2)nc2ccccc21	none
CC(C)OC(=O)CSc1nnc(-c2cccnc2)n1Cc1ccccc1	none
Cc1cc2nc(NC3=NCN(CCCN4CCOCC4)CN3)nc(C)c2cc1C	none (no result: Ec RNAP inh)
Cc1ccc(C2=Nc3ccccc3NC(C)(c3ccc(C)o3)C2)o1 (centres undefined)	5HT1a antag 49, 5HT1E ag 17
CC(C)(C)c1cc(CCC(=O)N2CCNCC2)c(C(C)(C)C)cc1O	none
CCC(C)C(NCc1cccc(C)c1)C(=O)O (centres undefined)	none (no result: S1P3 ag)
OC(CNCCc1ccc(Cl)cc1)COCc1ccco1 (centres undefined)	5HT1E ag 9.5
CCNc1nc(SCc2ccccc2)nc(N2CCOCC2)n1	5HT1E antag 36 (no result: Ec RNAP inh)
CC1CCCC(C)N1S(=O)(=O)c1ccc(NC(=O)c2ccccc2C(=O)N2CCOCC2)cc1 (centres undefined)	none
Cc1nc2ccccn2c1C(=O)NCc1cccnc1	none
CCNC(=O)CSc1nc2ccccc2c(=O)n1CCCOC(C)C	none
CC(=O)Nc1ccc(S(=O)(=O)N2CCSC2c2ccccc2Cl)cc1 (centres undefined)	5HT1E antag 35 (no result: Ec RNAP inh)
O=C(O)CCCC(=O)Nc1nc(-c2ccccc2)cs1	5HT1E ag 26
O=c1[nH]cnc2cc(-c3ccccc3)sc12	none (no result: 5HT1a antag)
O=C(Cn1c(=O)n(Cc2ccco2)c(=O)c2cc(Cl)ccc21)NCC1CCCO1 (centres undefined)	none
Clc1ccc(-c2nnc3sc(-c4ccc(Br)o4)nn23)c(Cl)c1	none
CSc1nc2sc3c(c2c2nnnn12)CCC3	none (no result: 5HT1a antag)
CNc1ccc(OC(F)F)cc1C(=O)c1ccccc1	none
Clc1ccc(-c2nc3nc4ccccc4nc3n2Cc2ccco2)cc1	none
O=C1c2[nH]nc(-c3ccccc3O)c2C(c2ccc(F)cc2)N1Cc1ccco1 (centres undefined)	5HT1a antag 53
CCOc1cc(NC(=O)c2ccco2)c(OCC)cc1NC(=O)CCC(=O)NCc1cccnc1	none (no result: S1P3 ag)
Cc1ccc(S(=O)(=O)N2C(=O)CCC2C(=O)NCc2ccco2)cc1 (centres undefined)	none
CC(=O)c1ccc(OCC(O)CN2CCN(Cc3ccccc3)CC2)cc1 (centres undefined)	none
CC(C)(C)OC(=O)N[C@@H](Cc1ccccc1)c1nnc(SCC(=O)O)o1	none
O=C(Cn1ccc2ccccc2c1=O)NCCC(=O)NC1CCN(Cc2ccccc2)CC1	5HT1E ag 11.1
CCOC(=O)c1sc2c(c1C)C(c1cccs1)C1=C(CCCC1=O)N2 (centres undefined)	5HT1a ag 22
COc1ccc(NC(=O)Nc2ccc(OCC(=O)N3CCOCC3)cc2)cc1OC	none
Cc1ccc(C)c(N2CCN(CC(=O)Nc3ccc4[nH]c(=O)[nH]c4c3)CC2)c1	5HT1E ag 23
N#Cc1c(N)n(C2CCCCC2)c2nc3ccccc3nc12	5HT1a ag 25
Cc1c(NC(=O)COC(=O)C2CC3C=CC2C3)c(=O)n(-c2ccccc2)n1C (centres undefined)	none
CCCCOc1ccccc1C1CC(=O)NC2=C1C(=O)CCC2 (centres undefined)	5HT1E antag 28.6
Cc1cc(C)n(Cc2ccccc2Cl)n1	none
O=C(Cn1cnc2ccccc2c1=O)NCc1ccco1	none
O=c1c2ccccc2nc(-c2ccco2)n1Cc1ccccc1	none (no result: S1P3 ag)
O=C(CCn1c(=S)oc2ccccc21)Nc1ccc2c(c1)OCCO2	none (no result: Ec RNAP inh)
Cc1ccc(C)c(N2CCN(Cc3nnnn3C3CCCCC3)CC2)c1	5HT1E ag 42
COc1cc2c(cc1OC)C1=C(C#N)CC/C(=N\S(=O)(=O)c3ccccc3)N1CC2	5HT1E antag 65.8
NC(Cc1ccc2nonc2c1)C(=O)O (centres undefined)	5HT1a ag 53.7
N[C@@H](Cc1ccc(O)c(I)c1)C(=O)O	none (no result: 5HT1a antag)
N#Cc1c(N)nc(SC2CCCCC2=O)c(C#N)c1-c1ccco1 (centres undefined)	5HT1E antag 42 (no result: S1P3 ag)
Cc1cc(=O)n(CCC(=O)O)c2ccccc12	none (no result: 5HT1a antag)
COc1ccc(OC)c(S(=O)(=O)Nc2ccc(C(N)=O)cc2)c1	none
COC(=O)c1sc(=S)sc1C(=O)OC	none
O=C1c2[nH]nc(-c3ccccc3O)c2C(c2cccc(Cl)c2)N1Cc1ccco1 (centres undefined)	none
COc1ccc(NC(=O)CSc2nnc(Cc3ccccc3)o2)c(OC)c1	none (no result: Ec RNAP inh)
O=c1c2ccccc2nnn1CSc1nnc(C2COc3ccccc3O2)n1-c1ccccc1 (centres undefined)	S1P3 ag 9.0
COC(=O)c1cc(-c2c(C)oc3cc(O)ccc3c2=O)c(C)o1	5HT1a ag 51
Cc1cccn2c(=O)c3cc(C#N)c(=NC(=O)c4ccncc4)n(Cc4ccco4)c3nc12	none
Cn1c(=O)n(Cc2ccc(F)cc2)c(=O)c2c1nc1n2CCCN1Cc1ccccc1	none
COc1ccc(S(=O)(=O)N2CCC(n3cnc4cc(C(F)(F)F)ccc43)CC2)cc1	5HT1E ag 22
O=C(CCN1CCN(c2ccccc2F)CC1)c1ccc(Br)cc1	5HT1E ag 34.4
CN1CCN(S(=O)(=O)c2ccc(NC(=O)c3csc4ccccc34)cc2)CC1	5HT1E antag 35
CSc1nc2sc3c(c2c2nnnn12)CCCC3	5HT1E ag 14.2 (no result: 5HT1a antag)
COc1cc2c(cc1OC)C1=C(C#N)CCC(=O)N1CC2	5HT1E antag 49.3 (no result: Ec RNAP inh)
Cn1ncc(N)c1C(=O)Nc1cccc(C(F)(F)F)c1	5HT1a ag 45 (no result: Ec RNAP inh)
CCOC(=O)CSC1=C(C#N)C(c2ccc(C)o2)CC(=O)N1 (centres undefined)	5HT1E antag 43
C=CCOC(=O)C1=C(C)Nc2nc3ccccc3n2C1c1ccncc1 (centres undefined)	none
CCOC(=O)c1[nH]c2c(c1C)C(=O)CC(c1ccc(OCC)c(OC)c1)C2 (centres undefined)	none (no result: S1P3 ag)
